bioavailability, AUC and Vd data for two molecules are collected here from ChEMBL document CHEMBL3085749, “Design, optimization, and biological evaluation of novel keto-benzimidazoles as potent and selective inhibitors of phosphodiesterase 10A (PDE10A)” (J Med Chem, 2013).

Broadly, the bioavailability is the share of a dose that reaches the circulation, judged against a reference dose that is usually intravenous. The term AUC denotes the area under the concentration-time curve, a measure of exposure.

Holding throughout (assay type): ADME, organism-based
The nature of series [1]: Oral bioavailability in Sprague-Dawley rat at 10 mg/kg by LC-MS/MS analysis. Particulars: in vivo. The method, boiled down:
(§1)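 Fed male Sprague−Dawley rats. Vehicle for iv was 100% DMSO; for po and ip it was 1% Tween and 2% HPMC with methanesulfonic acid, pH 2.2. Reported parameters are Cl (L/h/kg), Vss (L/kg), AUC (μM·h), T1/2 (h) and %F.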

Series [2] in a line: AUC in Sprague-Dawley rat at 10 mg/kg, po by LC-MS/MS analysis. Set-up: dose 10 mg/kg, route oral. Particulars: plasma. The method, boiled down:
as §1

A short description of series [3]: AUC in Sprague-Dawley rat at 2 mg/kg, iv by LC-MS/MS analysis. Set-up: dose 2 mg/kg, route intravenous. Particulars: plasma.
Series [4] can be described thus: Volume of distribution at steady state in Sprague-Dawley rat at 2 mg/kg, iv by LC-MS/MS analysis. Set-up: dose 2 mg/kg, route intravenous. As to conditions: in vivo, read-out: Vdss.
Series [5] in a line: Oral bioavailability in Sprague-Dawley rat at 5 mg/kg by LC-MS/MS analysis. As to conditions: in vivo.
Series [6] in a line: AUC in Sprague-Dawley rat at 5 mg/kg, po by LC-MS/MS analysis. Set-up: dose 5 mg/kg, route oral. Particulars: plasma.

In turn, `O=C(c1ccc(Oc2nccnc2N2CCC(O)CC2)cc1)c1nc2ccccc2[nH]1` yielded a bioavailability in series [1] of 52%. Moreover, the AUC came out at 11.7 µM·h in series [2] and 4.5 µM·h in series [3]. Further, the Vd in series [4] is 1.28 L/kg.

Consider `CC(=O)N1CCN(c2nccnc2Oc2ccc(C(=O)c3nc4ccccc4[nH]3)cc2)CC1`, for which the bioavailability in series [5] was 56%. In addition, the AUC in series [6] worked out at 79.2 µM·h; in series [3] it was 62.1 µM·h. The Vd in series [4] was determined as 0.165 L/kg.
